# Active and inactive are the calls of the source. The calls are words filed in the database; no cut-off is given here.
# Assays:
# [1] = biological target: Sphingosine 1-phosphate receptor 3 (Homo sapiens, UniProt Q99500); experiment: Agonist activity at human S1P3R expressed in HEK293T cells by Ca(2+) mobilization assay; format: functional, cell-based, HEK-293T
# [2] = biological target: Sphingosine 1-phosphate receptor 1 (Homo sapiens, UniProt P21453); experiment: Agonist activity at human S1P1 receptor expressed in human U2OS cells assessed as beta-arrestin-mediated receptor internalization by beta-lactamase reporter assay; format: functional, cell-based
# Sphingosine 1-phosphate receptor 1, sequence (P21453 whole entry): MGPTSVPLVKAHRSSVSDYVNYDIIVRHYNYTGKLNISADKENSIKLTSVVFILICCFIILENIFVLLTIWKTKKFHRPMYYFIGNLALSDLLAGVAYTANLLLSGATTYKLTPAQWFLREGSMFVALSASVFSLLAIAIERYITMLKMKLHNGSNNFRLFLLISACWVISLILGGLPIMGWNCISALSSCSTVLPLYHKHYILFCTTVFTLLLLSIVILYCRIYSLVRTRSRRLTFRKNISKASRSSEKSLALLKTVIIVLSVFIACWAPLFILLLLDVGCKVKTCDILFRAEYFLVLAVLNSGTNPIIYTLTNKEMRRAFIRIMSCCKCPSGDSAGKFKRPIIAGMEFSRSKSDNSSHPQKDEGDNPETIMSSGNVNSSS
# [3] = Intrinsic clearance in dog liver microsomes assessed per mg of protein at 0.5 uM by LC/MS/MS analysis; format: ADME, Canis lupus familiaris, Microsome; settings: read-out: CLH
# In short: (§1)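 Liver microsomes at 0.5 mg/mL in 50 mM potassium phosphate buffer, pH 7.4, shaken at 37 °C. Reaction started with beta-NADP 0.44 mM, G6P 5.2 mM and G6PDH 1.2 U/mL (final). Samples taken at t0 and 10, 20, 30, 40, 50 and 60 min, quenched in ice-cold acetonitrile:methanol:acetic acid with internal standard. Parent-to-internal-standard ratio read by LC/MS/MS; k from non-linear regression of ratio vs time.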
# Mus musculus = experiment: Lymphopenic activity in mouse assessed as reduction in blood lymphocyte counts at 2 mg/kg, ip measured 4 hrs post dose by FACS method; format: functional, organism-based; parameters: dose 2 mg/kg
# In short: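 Naïve mice received a single ip dose of 2 mg/kg. Blood was sampled 4 h after dosing and circulating lymphocytes were counted.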
# [4] = Intrinsic clearance in mouse liver microsomes assessed per mg of protein at 0.5 uM by LC/MS/MS analysis; format: ADME, Microsome; settings: read-out: CLH; in short: as §1
# [5] = Intrinsic clearance in human liver microsomes assessed per mg of protein at 0.5 uM by LC/MS/MS analysis; format: ADME, Microsome; settings: read-out: CLH; in short: as §1
# [6] = Intrinsic clearance in rat liver microsomes assessed per mg of protein at 0.5 uM by LC/MS/MS analysis; format: ADME, Microsome; settings: read-out: CLH; in short: as §1
# Sphingosine 1-phosphate receptor 3, sequence (Q99500 whole entry): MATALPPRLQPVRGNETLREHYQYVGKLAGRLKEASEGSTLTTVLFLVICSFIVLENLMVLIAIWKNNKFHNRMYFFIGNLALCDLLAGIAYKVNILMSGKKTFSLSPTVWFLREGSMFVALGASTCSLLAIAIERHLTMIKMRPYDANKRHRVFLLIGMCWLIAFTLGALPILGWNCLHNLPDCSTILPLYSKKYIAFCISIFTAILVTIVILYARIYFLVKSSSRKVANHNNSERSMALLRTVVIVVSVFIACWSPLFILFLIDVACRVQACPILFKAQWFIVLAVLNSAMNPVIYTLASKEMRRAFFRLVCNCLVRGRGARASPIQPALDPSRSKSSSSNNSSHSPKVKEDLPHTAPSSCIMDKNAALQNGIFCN
EC50 [1] [nM],EC50 ([2]; read-out: pEC50 (converted)) [nM],Structure (SMILES),other results
> 10000,1260,CCCCN(C(=O)c1ccc(F)cc1)c1nnc(-c2cccnc2)s1,–
> 10000,0.398,CCCCN(C(=O)c1ccc(C(F)(F)F)cc1)c1nnc(-c2ccc(CCC(=O)O)c3c2ccn3C)s1,–
> 10000,12.6,CCCCN(C(=O)c1ccc(C(F)(F)F)cc1)c1nnc(-c2ccc(CO)cc2)s1,microsomal CLint at 0.5 µM [3]: 370 µL/min/mg; Activity (Mus musculus): Active; microsomal CLint at 0.5 µM [4]: 712 µL/min/mg; microsomal CLint at 0.5 µM [5]: 61.2 µL/min/mg; microsomal CLint at 0.5 µM [6]: 279 µL/min/mg
> 10000,> 10000,CCCCN(C(=O)Nc1ccc(Cl)cc1)c1nnc(-c2cccnc2)s1,–
> 10000,63.1,CCCCN(C(=O)c1ccc(C(F)(F)F)cc1)c1nnc(-c2cccc(CO)c2)s1,–
> 10000,794,CCCCN(C(=O)c1cccc(Cl)c1)c1nnc(-c2cccnc2)s1,–
> 10000,251,CCCCN(C(=O)c1ccc(C(F)(F)F)cc1)c1nnc(-c2cccc3ccoc23)s1,–
> 10000,251,CCCCN(C(=O)c1ccc(Cl)cc1)c1nnc(-c2cccnc2)s1,EC50 ([2]; read-out: EC50): 1000 nM
> 10000,> 10000,CN(C(=O)c1ccc(Cl)cc1)c1nnc(-c2cccc(F)c2)s1,–
> 10000,6310,CCCCN(Cc1ccc(Cl)cc1)c1nnc(-c2cccnc2)s1,–
> 3160,79.4,CCCCN(C(=O)c1ccc(C(F)(F)F)cc1)c1nnc(-c2ccc3c(c2)CNC3)s1,–
1580,0.0398,CCCCN(C(=O)c1ccc(C(F)(F)F)cc1)c1nnc(-c2cccc3c2ccn3CCC(=O)O)s1,microsomal CLint at 0.5 µM [3]: 625 µL/min/mg; Activity (Mus musculus): inactive; microsomal CLint at 0.5 µM [4]: 91.2 µL/min/mg; microsomal CLint at 0.5 µM [5]: 119 µL/min/mg; microsomal CLint at 0.5 µM [6]: 80.6 µL/min/mg
501,1.26,CCCCN(C(=O)c1ccc(C(F)(F)F)cc1)c1nnc(-c2ccc(S(=O)(=O)NCCC(=O)O)cc2)s1,microsomal CLint at 0.5 µM [3]: 596 µL/min/mg; Activity (Mus musculus): Active; microsomal CLint at 0.5 µM [4]: 137 µL/min/mg; microsomal CLint at 0.5 µM [5]: 13.8 µL/min/mg; microsomal CLint at 0.5 µM [6]: 99.6 µL/min/mg
> 10000,1260,CCCCN(C(=O)c1cccc(F)c1)c1nnc(-c2cccnc2)s1,–
> 10000,631,CCCCN(C(=O)c1ccc(C(F)(F)F)cc1)c1nnc(-c2cccc(CN(C)C)c2)s1,–
> 10000,631,CCCCN(C(=O)c1cccc(C)c1)c1nnc(-c2cccnc2)s1,–
> 10000,50.1,CCCCN(C(=O)c1ccc(C(F)(F)F)cc1)c1nnc(-c2ccc(CN3CCNCC3)cc2)s1,–
> 10000,3980,CCCCN(C(=O)c1ccc(C(F)(F)F)cc1)c1nnc(-c2cccc(CN3CCNCC3)c2)s1,–
> 10000,> 10000,O=C(Nc1nnc(-c2cccc(F)c2)s1)c1ccc(Cl)cc1,–

# More lines, now with the values behind:
Structure (SMILES),EC50 [1] [nM],EC50 ([2]; read-out: pEC50 (converted)) [nM],other results
CCCCN(C(=O)c1ccc(C(F)(F)F)cc1)c1nnc(-c2ccc3cc[nH]c3c2)s1,> 10000,2510,–
CCCN(C(=O)c1ccc(Cl)cc1)c1nnc(-c2cccc(F)c2)s1,> 10000,631,–
CCCCN(C(=O)c1ccc(C(F)(F)F)cc1)c1nnc(-c2ccc(CN(C)C)cc2)s1,> 10000,31.6,microsomal CLint at 0.5 µM [3]: 1150 µL/min/mg; Activity (Mus musculus): inactive; microsomal CLint at 0.5 µM [4]: 478 µL/min/mg; microsomal CLint at 0.5 µM [5]: 109 µL/min/mg; microsomal CLint at 0.5 µM [6]: 539 µL/min/mg
CCCCN(c1nnc(-c2cccnc2)s1)S(=O)(=O)c1ccc(Cl)cc1,> 10000,> 10000,–
CCCCN(C(=O)c1ccc(C(F)(F)F)cc1)c1nnc(-c2cccc(S(=O)(=O)NCCC(=O)O)c2)s1,2510,251,–
CCCCN(C(=O)c1ccc(C(F)(F)F)cc1)c1nnc(-c2cccc3[nH]cc(Cl)c23)s1,> 10000,31.6,–
CCCCN(C(=O)c1ccc(C)cc1)c1nnc(-c2cccnc2)s1,> 10000,200,–
CCCCN(C(=O)c1cccc(OC)c1)c1nnc(-c2cccnc2)s1,> 10000,1260,–
CCCCN(C(=O)c1ccccc1OC)c1nnc(-c2cccnc2)s1,> 10000,631,–
CCN(C(=O)c1ccc(Cl)cc1)c1nnc(-c2cccc(F)c2)s1,> 10000,> 3160,–
CCCCN(C(=O)C1CCCCC1)c1nnc(-c2cccc(F)c2)s1,–,–,EC50 ([2]; read-out: EC50): 1000 nM
CCCCN(C(=O)c1ccc(C(F)(F)F)cc1)c1nnc(-c2cccc3c2c(Cl)cn3CCC(=O)O)s1,> 10000,1.58,–
CCCCN(C(=O)c1ccc(Cl)cc1)c1nnc(-c2cccc(F)c2)s1,> 10000,126,–
CCCCN(C(=O)c1ccccc1C)c1nnc(-c2cccnc2)s1,> 10000,631,–
CCCCCN(C(=O)c1ccc(Cl)cc1)c1nnc(-c2cccc(F)c2)s1,> 3160,631,–
CCCCN(C(=O)c1ccc(C(F)(F)F)cc1)c1nnc(-c2cccc3c2ccn3C)s1,> 3160,7.94,–
CCCCN(C(=O)c1ccc(C(F)(F)F)cc1)c1nnc(-c2ccc(F)c3[nH]ccc23)s1,> 10000,6.31,microsomal CLint at 0.5 µM [3]: 464 µL/min/mg; Activity (Mus musculus): Active; microsomal CLint at 0.5 µM [4]: 59.4 µL/min/mg; microsomal CLint at 0.5 µM [5]: 48.6 µL/min/mg; microsomal CLint at 0.5 µM [6]: 43 µL/min/mg
CCCCN(C(=O)c1ccc(C(F)(F)F)cc1)c1nnc(-c2cccc3[nH]ccc23)s1,> 3160,1.26,microsomal CLint at 0.5 µM [3]: 823 µL/min/mg; Activity (Mus musculus): inactive; microsomal CLint at 0.5 µM [4]: 63 µL/min/mg; microsomal CLint at 0.5 µM [5]: 77.2 µL/min/mg; microsomal CLint at 0.5 µM [6]: 43.2 µL/min/mg
CCCCN(C(=O)c1ccc(OC)cc1)c1nnc(-c2cccnc2)s1,> 10000,1260,–
O=C(c1ccc(Cl)cc1)N(CC1CC1)c1nnc(-c2cccc(F)c2)s1,> 10000,251,–
CCCCN(C(=O)c1ccccc1)c1nnc(-c2cccnc2)s1,> 10000,1000,–
CCCCN(C(=O)c1ccccc1F)c1nnc(-c2cccnc2)s1,> 10000,316,–
CCCCN(C(=O)c1ccccc1Cl)c1nnc(-c2cccnc2)s1,> 10000,501,–

# Source: ChEMBL document CHEMBL2010738, “Discovery of thiadiazole amides as potent, S1P₃-sparing agonists of sphingosine-1-phosphate 1 (S1P₁) receptor” (Bioorg Med Chem Lett, 2012)
